For data set [1], the species on record is Mus musculus. As to the kind of experiment: Anticonvulsant activity expressed as dose at which 50% of the mice were protected from tonic hindlimb seizures induced by maximal electroshock (MES). The class given is functional. Summed up: (§1)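 Mice were given at least four doses, with six animals per dose. Compound was dissolved in 30% polyethylene glycol and injected i.p. at 0.01 mL/g body weight. Challenge was pentylenetetrazole 85 mg/kg (clonic seizures) or maximal electroshock (tonic hindlimb extension). ED50 is the dose protecting 50%, with 95% fiducial limits.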

In data set [2] the target is GABA-A receptor; anion channel. As to the kind of experiment: Ability to displace radioligand [35S]TBPS from Gamma-aminobutyric acid A receptor binding site in rat brain membranes. The class given is cell membranes. Summed up: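 Values are mean and range from duplicate experiments, each run in triplicate. For some lactams the values are mean ± SEM of three experiments run in triplicate. Read-out is IC50 (mM) for displacement of [35S]TBPS.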

The nature of data set [3]: Neurotoxicity was evaluated by a rotarod test. It is filed as toxicity. The settings on record: mouse. Summed up:
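Mice were given at least four i.p. doses of compound in 30% polyethylene glycol at 0.01 mL/g, with six per dose, then tested on the rotorod. TD50 is the dose at which 50% failed, with 95% fiducial limits. Where these could not be calculated, the highest all-nontoxic dose and the lowest all-toxic dose are given instead.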

For data set [4], the system named is Mus musculus. Briefly: Anticonvulsant activity expressed as dose at which 50% of the mice were protected from clonic seizures induced by pentylenetetrazole (85 mg/Kg). It is filed as functional. Summed up:
as §1

Data set [5] can be described thus: Protective Index (PI) determined as the ratio of toxic dose (TD50) and effective dose (ED50 (MES)). The settings on record: mouse; read-out: PI. It is filed as ADME. Summed up: (§2)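 The protective index was calculated as rotorod TD50 divided by the ED50 against PTZ- or MES-induced seizures. All values come from i.p. dosing in 30% polyethylene glycol in mice, six per dose.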

Data set [6] is described as follows: Protective Index (PI) determined as the ratio of toxic dose (TD50) and effective dose (ED50 (PTZ)). It is filed as ADME. The note with it: mouse; read-out: PI. Summed up: as §2
The species entered for data set [7] is Rattus norvegicus. Briefly: Antagonism of compound (1 mM) induced potentiation of 3 uM GABA-mediated chloride currents in cultured rat hippocampal neurons. It is filed as functional. Put shortly: (§3)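 Whole-cell peak current evoked by 3 μM GABA, with test compound alone or with 3 mM α-isopropyl-α-methyl-γ-butyrolactone, in cultured rat hippocampal neurons. Each peak was normalized to the peak from 3 μM GABA alone on the same cell, with 100% meaning no change. Values are mean ± SEM over 5–14 cells. Alone vs plus antagonist was compared by Student's t test.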

Data set [8] addresses GABA-A receptor; anion channel (Rattus norvegicus) (UniProt O09028+P15431+P18506+P18508+P19969+P20236+P23574+P23576+P28471+P28473+P30191+P62813+P63079+P63138+Q91ZM7+Q9ES14). Briefly: Induced potentiation of 3 uM GABA-mediated chloride currents at 1 mM in the presence of 3 mM alpha-IMGBL (picrotoxin antagonist). It is filed as functional. Summed up: as §3
The species named for data set [9] is Rattus norvegicus. Briefly: Antagonism of compound (300 uM) induced potentiation of 3 uM GABA-mediated chloride currents in cultured rat hippocampal neurons. The class given is functional. Put shortly: as §3
Data set [10] deals with Mus musculus. As to the kind of experiment: Anticonvulsant activity expressed as dose at which 50% of the mice were protected from clonic seizures induced by pentylenetetrazole (85 mg/Kg); cytotoxicity observed at 300 mg/kg. The class given is functional.
Data set [11] is filed under the species Rattus norvegicus. As to the kind of experiment: Antagonism of compound (600 uM) induced potentiation of 3 uM GABA-mediated chloride currents in cultured rat hippocampal neurons. It is filed as functional. Put shortly:
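Cultured rat hippocampal neurons. Test compound was applied with 3 μM GABA, with and without α-isopropyl-α-methyl-γ-butyrolactone (3 mM). Peak current was normalized to the peak from 3 μM GABA alone on the same cell, where 100% means no change. Mean ± SEM over N cells; Student's t test compared compound alone with compound plus antagonist.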

For data set [12], the species on record is Rattus norvegicus. As to the kind of experiment: Antagonism of compound (200 uM) induced potentiation of 3 uM GABA-mediated chloride currents in cultured rat hippocampal neurons. The class given is functional. Put shortly: as §3

The text below walks through data of ChEMBL document CHEMBL1130018, “Synthesis and anticonvulsant activities of 3,3-dialkyl- and 3-alkyl-3-benzyl-2-piperidinones (delta-valerolactams) and hexahydro-2H-azepin-2-ones (epsilon-caprolactams)” (J Med Chem, 1997).

In the case of `O=C1CCCCN1`, the ED50 (in general, the midpoint of the dose-response relation) in the data set filed under Mus musculus [1] is over 600 mg/kg. Further, the IC50 (as a rule, the concentration that inhibits the measured activity by half) in data set [2] turned out to be 197 mM. For the same compound, the TD50 (usually the dose at which the toxic effect under study appears in half of the subjects) in data set [3] is over 600 mg/kg.

As to `CCC1CCCNC1=O` (configuration not stated), the values for the median effective dose (ED50) in the data set on Mus musculus [4] and in the data set filed under Mus musculus [1] were 297 mg/kg and 550 mg/kg, respectively. The compound also displayed a 50% inhibitory concentration (IC50) in data set [2] of 8.78 mM. Further, the selectivity ratio was over 0.59 in [5] and over 1.09 in [6]. The TD50 in data set [3] is over 325 mg/kg.

In turn, `CCCC(CCC)C(=O)O` [VALPROIC ACID] displayed a median effective dose (ED50) in the data set filed under Mus musculus [1] of 206 mg/kg.

Consider `O=C1NCCCC1Cc1ccccc1` (configuration not stated), for which the 50% effective dose (ED50) is 82 mg/kg in the data set on Mus musculus [4] and 41 mg/kg in the data set listed under Mus musculus [1]. The IC50 in [2] was 1.44 mM. In addition, the selectivity ratio in data set [5] was found to be 7.05; in [6] it was 3.52. Also, the TD50 in data set [3] was 289 mg/kg.

In the case of `CCC1CCCCNC1=O` (configuration not stated), the ED50 in the data set on Mus musculus [4] amounted to 210 mg/kg; in the data set filed under Mus musculus [1], 249 mg/kg. For the same compound, the 50% inhibitory concentration (IC50) in data set [2] was found to be 3.2 mM. The selectivity ratio in [5] is 0.58; in data set [6], 0.69. Besides, the TD50 in [3] is 145 mg/kg.

As for `CCC1(CC)CCCNC1=O`, the ED50 was 37 mg/kg with Mus musculus [4] and 54 mg/kg in the data set listed under Mus musculus [1]. For the same compound, the IC50 in data set [2] came to 1.31 mM. Moreover, the selectivity ratio stood at 3.06 in [5] and 4.46 in [6]. Also, the Response in the data set listed under Rattus norvegicus [7] worked out at 142%; in data set [8], 102%. The same compound came in with a TD50 in data set [3] of 165 mg/kg.

Consider `CCC1(c2ccccc2)C(=O)NC(=O)NC1=O` [PHENOBARBITAL], for which, in the data set listed under Mus musculus [1], the ED50 stood at 17 mg/kg. In addition, the selectivity ratio in data set [5] is 5.18; in data set [6], 4. In addition, in data set [3], the TD50 worked out at 88 mg/kg.

In the data set filed under Mus musculus [1], `CCC1(Cc2ccccc2)CCCNC1=O` (configuration not stated) came in with a median effective dose (ED50) of 70 mg/kg. In data set [2], this compound returned an IC50 of 0.27 mM. The figures for the selectivity ratio in data set [5] and in [6] were 1.47 and 1.69, respectively. Further, the Response in the data set filed under Rattus norvegicus [9] came out at 138%; in data set [8] it was 93%. In data set [3], the TD50 was 103 mg/kg.

Take `CCC1(C)CCCNC1=O` (configuration not stated): the ED50 stood at 168 mg/kg in the data set on Mus musculus [4] and 199 mg/kg in the data set filed under Mus musculus [1]. In data set [2], this compound came in with an IC50 of 4.41 mM. Besides, the selectivity ratio in data set [5] came out at 1.9; in [6] it was 2.25. The compound further displayed a TD50 in data set [3] of 378 mg/kg.

Turning to `O=C1CCCCCN1` [CAPROLACTAM], the ED50 in the data set listed under Mus musculus [1] and with Mus musculus [10] was over 300 mg/kg each time. For the same compound, the IC50 in data set [2] came out at 17.4 mM. For the same compound, the selectivity ratio in data set [5] and in data set [6] was under 1 in each case. For the same compound, in data set [3], the TD50 was under 300 mg/kg.

In the case of `CCC1(C)CC(=O)NC1=O` (configuration not stated) [ETHOSUXIMIDE], the 50% effective dose (ED50) in the data set filed under Mus musculus [1] was over 562 mg/kg. Further, the selectivity ratio in data set [5] was under 0.67; in [6], 2.35. The TD50 in data set [3] worked out at 378 mg/kg.

With `CCC1(Cc2ccccc2)CCCCNC1=O` (configuration not stated), the 50% effective dose (ED50) in the data set with Mus musculus [4] and in the data set listed under Mus musculus [1] was over 100 mg/kg in each case. The compound further yielded an IC50 in [2] of 0.09 mM. The results for the Response (in [8]; in the data set filed under Rattus norvegicus [11]) were 107% and 128%, respectively. The TD50 in data set [3] is over 100 mg/kg.

`CC1CCCNC1=O` (configuration not stated) registered a half-maximal inhibitory concentration (IC50) in data set [2] of 27.7 mM. This compound displayed a TD50 in data set [3] of over 600 mg/kg.

For `CCC1(CC)CCNC1=O`, the selectivity ratio in data set [5] was determined as 1.49; in [6], 5.65.

For `CC1(Cc2ccccc2)CCCNC1=O` (configuration not stated), the 50% effective dose (ED50) in the data set listed under Mus musculus [1] is 50 mg/kg. Besides, the IC50 in data set [2] came out at 0.73 mM. Besides, the selectivity ratio in data set [5] was 2.5; in [6], 2.23. The compound also came in with a TD50 in data set [3] of 125 mg/kg.

Regarding `O=C1NCCC1Cc1ccccc1` (configuration not stated), the selectivity ratio turned out to be 3.51 in data set [5] and 2.03 in data set [6].

In the case of `CCC1(CC)CCCCNC1=O`, the Response was 117% in the data set filed under Rattus norvegicus [12] and 105% in data set [8]. Besides, the ED50 in the data set on Mus musculus [4] is 226 mg/kg; in the data set filed under Mus musculus [1], 178 mg/kg. For the same compound, the half-inhibitory concentration (IC50) in data set [2] worked out at 0.38 mM. Besides, the selectivity ratio in data set [5] was 0.74; in data set [6] it was 0.58. In addition, the TD50 in data set [3] turned out to be 131 mg/kg.
